Data: ChEMBL document CHEMBL3352728, “Synthesis and biological evaluation of 1,2,3-triazole linked aminocombretastatin conjugates as mitochondrial mediated apoptosis inducers” (Bioorg Med Chem, 2014)
Active and inactive are the calls of the source. The rule behind the calls is not given here.

How the values were obtained:
HeLa = test: Cytotoxicity against human HeLa cells after 48 hrs by MTT assay; type: functional, cell-based
Procedure, shortened: (§1)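 MTT assay. Cells seeded at 1×10^4 per well in DMEM with 10% FBS and grown 24 h at 37 °C under CO2. Compounds diluted in medium, vehicle control included, 48 h exposure. MTT (5 mg/mL stock) added for 4 h, formazan dissolved in DMSO, absorbance read at 570 nm. IC50 taken as the average of three independent experiments.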

ACHN = test: Cytotoxicity against human ACHN cells after 48 hrs by MTT assay; type: functional, cell-based; procedure, shortened: as §1
A549 [1] = test: Cytotoxicity against human A549 cells after 48 hrs by MTT assay; type: functional, cell-based; conditions: A549, 48 h; procedure, shortened: as §1
MCF7 = test: Cytotoxicity against human MCF7 cells after 48 hrs by MTT assay; type: functional, cell-based; conditions: MCF7, 48 h; procedure, shortened: as §1
HepG2 = test: Cytotoxicity against human HepG2 cells after 48 hrs by MTT assay; type: functional, cell-based; conditions: HepG2, 48 h; procedure, shortened: as §1
A549 [2] = test: Induction of apoptosis in human A549 cells assessed as apoptotic bodies level at 25 nM incubated for 48 hrs by Hoechst staining based fluorescent microscopy; type: functional, cell-based
Procedure, shortened: (§2)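 A549 cells, 10,000 per coverslip, cultured 24 h, then exposed to 25 nM for 48 h. Stained with Hoechst 33258 (0.5 mg/mL) for 30 min at 37 °C and washed in PBS. Random fields imaged by fluorescence microscopy and scored qualitatively for chromatin condensation, nuclear fragmentation and apoptotic bodies.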

A549 [3] = test: Induction of ROS generation in human A549 cells at 25 nM incubated for 48 hrs by DCFH-DA staining based fluorescence assay; type: functional, cell-based
Procedure, shortened: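 A549 cells exposed to 25 nM for 48 h, then loaded with 5 μM DCFH-DA for 30 min at 37 °C. DCF fluorescence read at ex 485/em 530 nm. CA-4 at 25 nM run in parallel.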

A549 [4] = test: Induction of microtubule network disruption in human A549 cells at 25 nM incubated for 48 hrs by immunohistochemistry; type: cell-based
Procedure, shortened: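 A549 cells on glass coverslips exposed to 25 nM for 48 h, with CA-4 at 25 nM in parallel. Fixed in 3% paraformaldehyde/0.02% glutaraldehyde and permeabilized in methanol overnight at 4 °C. Blocked with 1% BSA, stained with mouse anti-tubulin primary and FITC-labelled anti-mouse IgG, and examined by fluorescence microscopy for microtubule network integrity.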

A549 [5] = test: Induction of mitochondrial membrane potential loss in human A549 cells at 25 nM incubated for 48 hrs by JC1 dye staining based fluorescence assay; type: functional, cell-based
Procedure, shortened: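 A549 cells exposed to 25 nM for 48 h, then loaded with JC-1 for 20 min at 37 °C. JC-1 green monomer emission (525 nm) compared with red aggregate emission (590 nm) to read depolarization. CA-4 at 25 nM included.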

A549 [6] = test: Induction of cell cycle arrest in human A549 cells assessed as accumulation at S phase at 25 nM after 48 hrs by propidium iodide staining based flow cytometry (reference value: 4.69%); type: functional
A549 [7] = test: Induction of DNA fragmentation in human A549 cells at 25 nM incubated for 48 hrs by agarose gel electrophoresis method; type: functional, cell-based
Procedure, shortened: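 A549 cells (1×10^6) plated for 24 h, then exposed to 25 nM for 48 h. Cells pelleted and lysed. Lysate treated with SDS and RNase A for 2 h at 56 °C, then proteinase K for 2 h at 37 °C. DNA precipitated with ammonium acetate and cold ethanol, redissolved in TE buffer, and laddering run on 2% agarose gel.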

A549 [8] = test: Induction of cell cycle arrest in human A549 cells assessed as accumulation at G0/G1 phase at 50 nM after 48 hrs by propidium iodide staining based flow cytometry (reference value: 87.75%); type: functional
A549 [9] = test: Induction of cell cycle arrest in human A549 cells assessed as accumulation at subG1 phase at 50 nM after 48 hrs by propidium iodide staining based flow cytometry (reference value: 1.41%); type: functional
A549 [10] = test: Induction of apoptosis in human A549 cells assessed as nuclear fragmentation at 25 nM incubated for 48 hrs by Hoechst staining based fluorescent microscopy; type: functional, cell-based; procedure, shortened: as §2
Tubulin (Homo sapiens) [11] = target: T1, Tubulin (Homo sapiens) (UniProt P68371+Q9H4B7+P0DPH7+P68366+Q13509+Q71U36+P04350+Q3ZCM7+P07437+P68363+Q9BQE3+Q6PEY2+Q13885+Q9BVA1+Q9BUF5); test: Binding affinity to tubulin (unknown origin) incubated for 60 mins by colchicine competition assay; type: protein-complex assay
Procedure, shortened: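 Tubulin (3 μM) incubated with test agents (5, 10, 15, 20 μM) with and without 3 μM colchicine in 30 mM Tris buffer, 60 min at 37 °C. Tubulin–colchicine fluorescence read at ex 350/em 435 nm. Compound-alone signal subtracted from the compound+colchicine signal, Tris blank subtracted, values normalized to DMSO control. CA-4 positive control, taxol negative control.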

A549 [12] = test: Induction of apoptosis in human A549 cells assessed as caspase-3 activation at 25 nM incubated for 48 hrs by ELISA method; type: functional
Procedure, shortened: (§3)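 A549 cells treated 48 h at 25 or 50 nM, with CA-4 at 50 nM as reference. Cells pelleted, PBS-washed, lysed 15 min and centrifuged. Supernatant assayed with a colorimetric caspase-3 kit. Mean ± SD from two experiments, each in triplicate.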

A549 [13] = test: Induction of cell cycle arrest in human A549 cells assessed as accumulation at G2/M phase at 50 nM after 48 hrs by propidium iodide staining based flow cytometry (reference value: 6.15%); type: functional
A549 [14] = test: Induction of cell cycle arrest in human A549 cells assessed as accumulation at G2/M phase at 25 nM after 48 hrs by propidium iodide staining based flow cytometry (reference value: 6.15%); type: functional
A549 [15] = test: Induction of cell cycle arrest in human A549 cells assessed as accumulation at subG1 phase at 25 nM after 48 hrs by propidium iodide staining based flow cytometry (reference value: 1.41%); type: functional
A549 [16] = test: Induction of apoptosis in human A549 cells assessed as chromatin condensation at 25 nM incubated for 48 hrs by Hoechst staining based fluorescent microscopy; type: functional, cell-based; procedure, shortened: as §2
Tubulin (Homo sapiens) [17] = target: T1, Tubulin (Homo sapiens); test: Inhibition of tubulin (unknown origin) polymerization at 3 uM incubated for 1 hr by fluorescence assay; type: protein-complex assay
Procedure, shortened: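 Fluorescence-reporter tubulin polymerization kit. PEM buffer with […], compounds at 3 μM final concentration. Fluorescence followed at ex 360/em 420 nm for 1 h at 37 °C. CA-4 positive control. Mean ± SD from two experiments, each in triplicate.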

Tubulin = test: Inhibition of tubulin (unknown origin) polymerization incubated for 1 hr by fluorescence assay; type: protein-complex assay, Homo sapiens
A549 [18] = test: Induction of cell cycle arrest in human A549 cells assessed as accumulation at G0/G1 phase at 25 nM after 48 hrs by propidium iodide staining based flow cytometry (reference value: 87.75%); type: functional
A549 [19] = test: Induction of cell cycle arrest in human A549 cells assessed as accumulation at S phase at 50 nM after 48 hrs by propidium iodide staining based flow cytometry (reference value: 4.69%); type: functional
A549 [20] = test: Induction of apoptosis in human A549 cells assessed as caspase-3 activation at 50 nM incubated for 48 hrs by ELISA method; type: functional; procedure, shortened: as §3

Structure (SMILES)	IC50 (HeLa)	IC50 (ACHN)	IC50 (A549 [1])	IC50 (MCF7)	IC50 (HepG2)	other results
COc1cccc(Cn2cc(C(=O)Nc3c(/C=C\c4cc(OC)c(OC)c(OC)c4)ccc(OC)c3O)nn2)c1	4570 nM	9510 nM	1620 nM	1940 nM	1950 nM	–
COc1cc(/C=C\c2cc(OC)c(OC)c(OC)c2)cc(NC(=O)c2cn(Cc3cc(OC)c(OC)c(OC)c3)nn2)c1OC	720 nM	4760 nM	181 nM	1380 nM	3390 nM	–
COc1ccc(/C=C\c2cc(OC)c(OC)c(OC)c2)cc1NC(=O)c1cn(Cc2cccc(Oc3ccccc3)c2)nn1	3230 nM	5740 nM	2570 nM	4190 nM	3720 nM	–
COc1ccc(/C=C\c2cc(OC)c(OC)c(OC)c2)c(NC(=O)c2cn(Cc3cc(OC)c(OC)c(OC)c3)nn2)c1O	770 nM	5130 nM	830 nM	2400 nM	1700 nM	–
COc1cccc(Cn2cc(C(=O)Nc3cc(/C=C\c4cc(OC)c(OC)c(OC)c4)ccc3OC)nn2)c1	1140 nM	5270 nM	1860 nM	1610 nM	1800 nM	–
COc1ccc(/C=C\c2cc(OC)c(OC)c(OC)c2)cc1NC(=O)c1cn(Cc2ccc(F)cc2)nn1	68 nM	1660 nM	53 nM	597 nM	58 nM	Activity (A549 [2]): Active; Activity (A549 [3]): Active; Activity (A549 [4]): Active; Activity (A549 [5]): Active; Activity (A549 [6]): 5.49%; Activity (A549 [7]): Active; Activity (A549 [8]): 61.99%; Activity (A549 [9]): 4.36%; Activity (A549 [10]): Active; Activity (Tubulin (Homo sapiens) [11]): Active; fold change (FC) (A549 [12]): 3; Activity (A549 [13]): 25.73%; Activity (A549 [14]): 17.57%; Activity (A549 [15]): 1.52%; Activity (A549 [16]): Active; inhibition (Tubulin (Homo sapiens) [17]): 66.8%; IC50 (Tubulin): 1160 nM; Activity (A549 [18]): 75.42%; Activity (A549 [19]): 7.93%; fold change (FC) (A549 [20]): 3
COc1ccc(Cn2cc(C(=O)Nc3c(/C=C\c4cc(OC)c(OC)c(OC)c4)ccc(OC)c3O)nn2)cc1	3540 nM	5890 nM	1450 nM	2620 nM	1200 nM	–
COc1ccc(/C=C\c2cc(OC)c(OC)c(OC)c2)cc1O [COMBRETASTATIN A4]	18 nM	5 nM	52 nM	–	–	Activity (A549 [4]): Active; Activity (A549 [8]): 61.32%; Activity (A549 [9]): 4.11%; Activity (Tubulin (Homo sapiens) [11]): Active; Activity (A549 [13]): 26.48%; Activity (A549 [19]): 8.09%
COc1ccc(Cn2cc(C(=O)Nc3cc(/C=C\c4cc(OC)c(OC)c(OC)c4)ccc3OC)nn2)cc1	2950 nM	3310 nM	2140 nM	3720 nM	2080 nM	–
COc1cccc(Cn2cc(C(=O)Nc3cc(/C=C\c4cc(OC)c(OC)c(OC)c4)cc(OC)c3OC)nn2)c1	570 nM	2890 nM	406 nM	1270 nM	513 nM	–
COc1cc(/C=C\c2cc(OC)c(OC)c(OC)c2)cc(NC(=O)c2cn(Cc3cccc(Oc4ccccc4)c3)nn2)c1OC	5880 nM	6610 nM	2680 nM	4260 nM	3990 nM	–
COc1ccc(/C=C\c2cc(OC)c(OC)c(OC)c2)c(NC(=O)c2cn(Cc3ccc(F)cc3)nn2)c1O	330 nM	3390 nM	568 nM	1860 nM	354 nM	–
COc1ccc(/C=C\c2cc(OC)c(OC)c(OC)c2)cc1NC(=O)c1cn(Cc2cc(OC)c(OC)c(OC)c2)nn1	190 nM	2040 nM	89 nM	1510 nM	620 nM	–
COc1cc(/C=C\c2cc(OC)c(OC)c(OC)c2)cc(NC(=O)c2cn(Cc3ccc(F)cc3)nn2)c1OC	320 nM	3090 nM	66 nM	897 nM	1360 nM	–
COc1ccc(/C=C\c2cc(OC)c(OC)c(OC)c2)c(NC(=O)c2cn(Cc3cccc(Oc4ccccc4)c3)nn2)c1O	5010 nM	7410 nM	3630 nM	4260 nM	4680 nM	–
CC(=O)O[C@H]1C(=O)[C@@]2(C)[C@H]([C@H](OC(=O)c3ccccc3)[C@]3(O)C[C@H](OC(=O)[C@H](O)[C@@H](NC(=O)c4ccccc4)c4ccccc4)C(C)=C1C3(C)C)[C@]1(OC(C)=O)CO[C@@H]1C[C@@H]2O	–	–	–	–	–	Activity (Tubulin (Homo sapiens) [11]): inactive
